ChEMBL document CHEMBL1128379, “Synthesis, characterization, and antimalarial activity of the glucuronides of the hydroxylated metabolites of arteether” (J Med Chem, 1995)
Converted amounts (≈) assume the structure as drawn.

Tests used:
[1] = Partition coefficient (logP); format: physicochemical; settings: octanol/water
How it was run: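 log P estimated from C-18 HPLC retention index. Retention times taken on thermospray LC/MS, isocratic 50% (v/v) methanol in water with 0.1 M ammonium acetate at 1 mL/min, positive ion, filament on, vaporizer tip 7 °C below take-off temperature, block 184 °C.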

[2] = test system: Plasmodium falciparum; assay: In vitro antimalarial activity against Plasmodium falciparum FCR3; format: functional, organism-based
How it was run: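 P. falciparum FCR-3 kept in candle jars in RPMI 1640 with 10% human serum, sorbitol-synchronized for at least three cycles. Serially diluted compounds plus ring-stage parasitized cells (0.5-1% parasitemia, 5-10% hematocrit), 37 °C for 24 h, then 2 μCi [3H]hypoxanthine added and incubated 24 h more. Cells harvested, scintillation counted, drug-free parasitized controls run alongside.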

Structure (SMILES)	logP ([1]; read-out: logP)	IC50 [2]	logP [1]
CCO[C@H]1O[C@@H]2O[C@@]3(C)CC[C@H]4[C@H](C)[C@@H](O)C[C@@H]([C@H]1C)[C@@]24OO3	1.93	–	–
C[C@H]1[C@H](O[C@@H]2O[C@H](C(=O)O)C(O)[C@H](O)C2O)O[C@@H]2O[C@H]3CC[C@H]4[C@H](C)CC[C@@H]1[C@@]24OO3 (stereo partly drawn)	1.08	6 µg/mL (≈ 13.4 µM)	–
CCO[C@H]1O[C@@H]2O[C@@]3(C)CC[C@H]4[C@H](CO[C@H]5O[C@@H](C(=O)O)[C@H](O)[C@@H](O)[C@@H]5O)CC[C@@H]([C@H]1C)[C@@]24OO3	1.05	6 µg/mL (≈ 11.9 µM)	–
CCO[C@H]1O[C@@H]2O[C@@]3(C)CC[C@H]4[C@H](CO)CC[C@@H]([C@H]1C)[C@@]24OO3	2.08	–	–
CCO[C@H]1O[C@@H]2O[C@@]3(C)CC[C@H]4[C@H](C)CC[C@@H]([C@H]1C)[C@@]24OO3 [ARTEMOTIL]	3.89	0.0013 µg/mL (≈ 0.00416 µM)	–
CCO[C@H]1O[C@@H]2O[C@@]3(C)C[C@H](O)[C@H]4[C@H](C)CC[C@@H]([C@H]1C)[C@@]24OO3	2.7	–	–
CCO[C@H]1O[C@@H]2O[C@@]3(C)CC[C@H]4[C@H](C)[C@@H](O[C@H]5O[C@@H](C(=O)O)[C@H](O)[C@@H](O)[C@@H]5O)C[C@@H]([C@H]1C)[C@@]24OO3	0.61	0.0893 µg/mL (≈ 0.177 µM)	–
CCO[C@H]1O[C@@H]2O[C@@]3(C)CC[C@H]4[C@H](C)[C@H](O)C[C@@H]([C@H]1C)[C@@]24OO3	2.14	–	–
CCO[C@H]1O[C@@H]2O[C@@]3(C)CC[C@H]4[C@H](C)[C@H](O[C@H]5O[C@@H](C(=O)O)[C@H](O)[C@@H](O)[C@@H]5O)C[C@@H]([C@H]1C)[C@@]24OO3	0.93	6.56 µg/mL (≈ 13 µM)	–
C[C@H]1[C@@H](O)O[C@@H]2O[C@@]3(C)CC[C@H]4[C@H](C)CC[C@@H]1[C@@]24OO3 [ARTENIMOL]	–	0.0107 µg/mL (≈ 0.0376 µM)	2.45
C[C@H]1[C@@H](O[C@@H]2O[C@H](C(=O)O)C(O)[C@H](O)C2O)O[C@@H]2O[C@H]3CC[C@H]4[C@H](C)CC[C@@H]1[C@@]24OO3 (stereo partly drawn)	1.8	0.255 µg/mL (≈ 0.571 µM)	–
